Experimental data: PMC10543179 (iScience, 2023)
Values joined by “and” are separate entries in the source; they are usually repeats but may differ in a detail not shown here. Equal values may be shown once. Read-outs that look alike come from different tables or passages of the source. Marks after values point to notes of the source that are not given here.

Experiments:
HeLa cells [1] = experiment: Lactate transport experiments; type: cell-based, Human; details: for Extra- and intracellular lactate levels in the presence of Syro compared with Syro alone: 3.9 μM compound, Syro 10 μM 1 h pre-treatment, 60 and 120 min
Outline: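 HeLa cells were seeded at 10^5 cells/mL and left overnight, then treated 60 and 120 min; test compounds were at 3.9 µM, with DMSO as control. Medium was kept for extracellular lactate. Cells were washed, permeabilised 5 min with 0.2 M HCl in PBS, and neutralised with 1 M Tris base. Extracts were mixed 1:1 with Lactate-Glo reagent, and luminescence was read after 1 h against a standard curve. Values were normalised to BCA protein after 2% SDS lysis.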

MCF10A = experiment: MTT cell viability assay; type: cell-based, Human; details: 24 h; for IC25 MCF10A / IC75 MCF10A: mean ± SD; for IC50: Homo sapiens, MCF-10A, read-out: IC50 MCF10A
Outline: (§1)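 Cells were seeded at 10^4/well and left overnight, then exposed 24 h to 0.8–100 µmol/L test compound, with DMSO as control. MTT (5 mg/mL) was added for 2 h at 37 °C; formazan was dissolved in DMSO and read at 570 nm. IC25/50/75 came from viability curves, triplicate wells, ≥3 independent experiments, mean ± SD. Media: HeLa and CAL27 DMEM/10% FBS; MCF7 DMEM/F12/10% FBS plus insulin; MCF10A DMEM/F12/5% horse serum plus insulin.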

HeLa = experiment: MTT cell viability assay; type: cell-based, Human; details: 24 h; for IC25 HeLa / IC75 HeLa: mean ± SD; for IC50: Homo sapiens, HeLa, read-out: IC50 HeLa
Outline: as §1

MCF7 = experiment: MTT cell viability assay; type: cell-based, Human; details: for IC25 MCF7 / IC75 MCF7: 24 h, mean ± SD; for IC50: Homo sapiens, MCF7, 24 h, read-out: IC50 MCF7
Outline: as §1

[2] = test system: HeLa, MCF7, CAL27 and MCF10A cell lines; experiment: MTT cell viability assay, summary among cell lines; type: cell-based; details: Homo sapiens, 24 h, read-out: IC50 values among different cell lines
Outline: as §1

CAL27 = experiment: MTT cell viability assay; type: cell-based, Human; details: for IC25 CAL27 / IC75 CAL27: 24 h, mean ± SD; for IC50: Homo sapiens, CAL-27, 24 h, read-out: IC50 CAL27
Outline: as §1

[3] = 13C NMR lactate transport assay; type: biochemical; details: 1% mol carrier to lipid, 50 mM NaCl, 0.5 mM MnCl2
Outline: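 POPC vesicles loaded with 13C-carboxyl-labelled sodium L-lactate (200 mM NaLac, 20 mM NaH2PO4, pH 7.2), then dialysed against 150 mM Na2SO4, 20 mM NaH2PO4, pH 7.2 to remove unencapsulated lactate. 13C NMR spectra were taken after the NaCl pulse with the test compound, then after MnCl2, which affects only extravesicular lactate signals.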

[4] = ISE chloride efflux assay, Cl−/NO3− exchange; type: biochemical; details: read-out: EC50 Cl^−/NO3^−; chloride efflux at 300 s, 0.5 mM POPC, pH 7.2
Outline: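 POPC vesicles (200 nm) held 489 mM NaCl, 5 mM NaH2PO4, pH 7.2, and were dialysed into and dispersed in 489 mM NaNO3, 5 mM NaH2PO4, pH 7.2; final lipid 0.5 mM. Test compound in DMSO was added at t = 0, with DMSO as blank. Chloride release was followed by chloride-selective electrode for 300 s, then Triton-X lysis set 100% release. EC50 and Hill coefficient were derived.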

[5] = read-out: EC50 Cl^−/HCO3^−; chloride efflux at 300 s, POPC vesicles; cited from earlier work
[6] = read-out: EC50 Cl^−/NO3^−; chloride efflux at 300 s, POPC vesicles; cited from earlier work
[7] = deprotonated form, calculated; cited from earlier work
HeLa cells [8] = experiment: Combination therapy of 1 and CisPt; type: cell-based, Human
[9] = Solubility in DMSO-d6 when preparing NMR solutions; type: physicochemical; details: DMSO-d6, 25 °C, organic solvent or mixture

Row | Structure (SMILES) | IC25 MCF10A (MCF10A) [µM] | IC75 MCF10A (MCF10A) [µM] | IC50 (MCF10A) [µM] | IC25 HeLa (HeLa) [µM] | IC75 HeLa (HeLa) | IC50 (HeLa) [µM] | IC25 MCF7 (MCF7) [µM] | IC75 MCF7 (MCF7) [µM] | IC50 (MCF7) [µM] | IC50 [2] [µM] | IC25 CAL27 (CAL27) [µM] | IC75 CAL27 (CAL27) [µM] | IC50 (CAL27) [µM] | EC50 [4] [µM] | other results
1 | CCOC(=O)Oc1c(OC)cc(C(=O)O[C@@H]2C[C@@H]3CN4CCc5c([nH]c6cc(OC)ccc56)[C@H]4C[C@@H]3[C@H](C(=O)OC)[C@H]2OC)cc1OC [Syro, Syrosingopine, reference compound] | – | – | – | – | – | – | – | – | – | – | – | – | – | – | Intracellular lactate levels compared to DMSO (HeLa cells [1]; Syro alone 10 μM, 60 and 120 min (p < 0.0001)): significantly higher than DMSO
2 | COc1cc(-c2cn(CCO)nn2)[nH]c1/C=N/CCO.Cl [Compound 4, (E)-2-hydroxy-N-((5-(1-(2-hydroxyethyl)-1H-1,2,3-triazol-4-yl)-3-methoxy-1H-pyrrol-2-yl)methylene)ethan-1-aminium chloride] | 98.64 ± 0.94 | >100 | > 100 | >100 | >100 µM | > 100 | >100 | >100 | > 100 | > 82 | 60.97 ± 5.40 | >100 | 82.1 ± 2.88 | – | Lactate efflux from vesicles seen by 13C NMR after NaCl pulse and MnCl2 [3]: no changes; Extra- and intracellular lactate levels in the presence of Syro compared with Syro alone (HeLa cells [1]): no significant differences
3 | COc1cc(-c2cn(CCO)nn2)[nH]c1/C=N/C12CC3CC(CC(C3)C1)C2.Cl [Compound 5, N-((E)-(5-(1-(2-Hydroxyethyl)-1H-1,2,3-triazol-4-yl)-3-methoxy-1H-pyrrol-2-yl)methylene)adamantan-1-aminium chloride] | 94.92 ± 5.23 | >100 | > 100 | 78.14 ± 3.00 | 93.73 ± 3.71 µM | 85.6 ± 2.94 | >100 | >100 | > 100 | > 82 | 86.88 ± 6.79 | >100 | 96 ± 4.79 | – | Extra- and intracellular lactate levels in the presence of Syro compared with Syro alone (HeLa cells [1]): no significant differences
4 | COc1cc(-c2cn(-c3ccc(C(C)(C)C)cc3)nn2)[nH]c1/C=N/C1CCCC1.Cl [Compound 2, (E)-N-((5-(1-(4-(tert-butyl)phenyl)-1H-1,2,3-triazol-4-yl)-3-methoxy-1H-pyrrol-2-yl)methylene)cyclopentanaminium chloride] | 13.62 ± 1.64 | 25.65 ± 3.97 | 18.7 ± 2.55 | 11.34 ± 0.38 | 13.77 ± 1.88 µM | 12.5 ± 0.98 | 4.04 ± 1.37 | 20.49 ± 3.88 | 9.06 ± 2.35 | 4.6 to 25.4 | 9.25 ± 2.26 | 12.35 ± 2.40 | 10.6 ± 2.06 | 0.016 ± 0.001 | –
5 | COc1cc(-c2cn(-c3ccc(Cl)cc3)nn2)[nH]c1/C=N/C1CCCCC1.Cl [Compound 6, (E)-N-((5-(1-(4-Chlorophenyl)-1H-1,2,3-triazol-4-yl)-3-methoxy-1H-pyrrol-2-yl)methylene)cyclohexanaminium chloride] | 3.49 ± 0.22 | 6.12 ± 1.56 | 4.61 ± 0.15 | 6.09 ± 0.09 | 6.54 ± 0.02 µM | 6.31 ± 0.06 | 9.05 ± 1.13 | 14.53 ± 1.23 | 11.5 ± 1.19 | 4.6 to 25.4 | 6.58 ± 2.98 | 8.44 ± 2.59 | 7.41 ± 2.77 | – | EC50 [5]: 0.13 ± 0.007 µM; EC50 [6]: 0.0326 ± 0.0008 µM; LogP [7]: 4.22 ^c
6 | COc1cc(-c2cn(-c3ccc(C(C)(C)C)cc3)nn2)[nH]c1/C=N/CCO.Cl [Compound 3, (E)-N-((5-(1-(4-(tert-butyl)phenyl)-1H-1,2,3-triazol-4-yl)-3-methoxy-1H-pyrrol-2-yl)methylene)-2-hydroxyethan-1-aminium chloride] | 18.11 ± 3.23 | 35.95 ± 4.27 | 25.4 ± 1.61 | 11.98 ± 0.40 | 15.29 ± 1.87 µM | 13.5 ± 1.05 | 7.22 ± 0.85 | 34.69 ± 3.11 | 15.8 ± 1.14 | 4.6 to 25.4 | 14.62 ± 3.20 | 20.88 ± 4.45 | 17.4 ± 3.31 | 8.34 ± 0.431 | –
7 | COc1cc(-c2cn(-c3ccc(C(C)(C)C)cc3)nn2)[nH]c1/C=N/C12CC3CC(CC(C3)C1)C2.Cl [Compound 1, N-((E)-(5-(1-(4-(tert-butyl)phenyl)-1H-1,2,3-triazol-4-yl)-3-methoxy-1H-pyrrol-2-yl)methylene)adamantan-1-aminium chloride] | 5.36 ± 1.09 | 11.22 ± 3.94 | 7.66 ± 1.86 | 2.85 ± 0.16 | 3.9 µM and 3.95 ± 0.26 µM | 3.36 ± 0.19 | 4.00 ± 1.22 | 7.91 ± 1.42 | 5.58 ± 1.17 | 3.3 to 7.7 | 2.68 ± 0.18 | 4.00 ± 0.50 | 3.27 ± 0.27 | 0.0037 ± 0.0004 | Effect of combination therapy with CisPt on cell viability (HeLa cells [8]; 1 at IC10, IC25, IC50, IC75 for 24 h, then CisPt 24 h, all doses of 1): higher compared with respective monotherapy of CisPt; Type of interaction with CisPt (Combination Index) (HeLa cells [8]; higher doses of both 1 and CisPt): moderate synergic effect; Type of interaction with CisPt (Combination Index) (HeLa cells [8]; majority of the dose combinations tested): additive effect; solubility [9]: < 50 mM; Lactate efflux from vesicles seen by 13C NMR after NaCl pulse and MnCl2 [3]: facilitates lactate efflux
